Activity calls are given as the source filed them. No cut-off for these calls is given here.
What was measured:
[1] = molecular target: T1, Sialic acid-binding Ig-like lectin 7 (Homo sapiens, UniProt Q9Y286); assay: Binding affinity to recombinant human Fc-fused siglec-7 after 1 hr by fluorescence based glycan microarray analysis
Outline: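 Surface KD determination on the same glycan microarray. Fc-Siglec-7 was applied at 0.735–588 nM (13 concentrations) for 1 h at rt and washed with PBST, then detected with anti-human IgG-Cy3 (10 µg/mL) for 0.5 h. Fluorescence was plotted against Siglec concentration and fitted to y = Bmax·x/(KD + x).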

[2] = molecular target: T2, Sialic acid-binding Ig-like lectin 14 (Homo sapiens) (UniProt Q08ET2); assay: Binding affinity to recombinant human Fc-fused siglec-14 by fluorescence based glycan microarray analysis
T2 sequence (whole entry): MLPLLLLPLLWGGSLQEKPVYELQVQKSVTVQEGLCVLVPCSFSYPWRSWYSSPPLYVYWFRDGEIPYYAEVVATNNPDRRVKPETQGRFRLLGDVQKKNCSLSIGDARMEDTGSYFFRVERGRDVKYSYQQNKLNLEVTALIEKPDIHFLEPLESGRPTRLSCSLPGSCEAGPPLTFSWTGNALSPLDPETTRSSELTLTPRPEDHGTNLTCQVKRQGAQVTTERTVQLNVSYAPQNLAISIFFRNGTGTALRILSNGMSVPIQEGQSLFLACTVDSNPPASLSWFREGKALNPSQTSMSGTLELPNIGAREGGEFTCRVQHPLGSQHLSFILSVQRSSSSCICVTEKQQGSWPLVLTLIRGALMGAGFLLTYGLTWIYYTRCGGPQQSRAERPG
Outline: (§1)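 Azidoglycans CuAAC-coupled onto alkyne-modified glass (10% zwitterionic silane mix), five replicate spots each, remaining alkynes capped with azido-ethylene glycol. Slides blocked 0.5 h in 3% BSA/PBS, then probed 1 h at rt with Fc-Siglec (10 µg/mL) premixed 1:1 with Fc-specific anti-human IgG-Cy3 (10 µg/mL) in PBS/0.1% BSA. After PBST washes, Cy3 fluorescence was scanned and averaged over replicates.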

[3] = molecular target: Sialic acid-binding Ig-like lectin 9 (Homo sapiens) (UniProt Q9Y336); assay: Binding affinity to recombinant human Fc-fused siglec-9 by fluorescence based glycan microarray analysis; outline: as §1
Sialic acid-binding Ig-like lectin 9 (Homo sapiens), sequence (Q9Y336 whole entry, the tested form may be a part): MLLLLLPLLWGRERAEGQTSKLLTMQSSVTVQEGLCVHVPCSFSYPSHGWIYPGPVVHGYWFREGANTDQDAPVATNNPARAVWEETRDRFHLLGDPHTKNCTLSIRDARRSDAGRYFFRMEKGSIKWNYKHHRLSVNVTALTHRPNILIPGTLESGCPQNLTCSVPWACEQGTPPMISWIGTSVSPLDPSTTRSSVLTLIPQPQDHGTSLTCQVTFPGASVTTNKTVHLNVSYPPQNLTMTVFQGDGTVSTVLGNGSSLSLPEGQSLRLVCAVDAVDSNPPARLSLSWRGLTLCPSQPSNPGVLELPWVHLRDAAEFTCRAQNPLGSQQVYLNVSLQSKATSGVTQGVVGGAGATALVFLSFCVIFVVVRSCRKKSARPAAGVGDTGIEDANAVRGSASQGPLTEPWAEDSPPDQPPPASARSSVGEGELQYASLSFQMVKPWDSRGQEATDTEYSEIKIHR

[4] = molecular target: B-cell receptor CD22 (Homo sapiens) (UniProt P20273); assay: Binding affinity to recombinant human Fc-fused siglec-2 by fluorescence based glycan microarray analysis; outline: as §1
B-cell receptor CD22 (Homo sapiens), sequence (P20273 whole entry, the tested form may be a part): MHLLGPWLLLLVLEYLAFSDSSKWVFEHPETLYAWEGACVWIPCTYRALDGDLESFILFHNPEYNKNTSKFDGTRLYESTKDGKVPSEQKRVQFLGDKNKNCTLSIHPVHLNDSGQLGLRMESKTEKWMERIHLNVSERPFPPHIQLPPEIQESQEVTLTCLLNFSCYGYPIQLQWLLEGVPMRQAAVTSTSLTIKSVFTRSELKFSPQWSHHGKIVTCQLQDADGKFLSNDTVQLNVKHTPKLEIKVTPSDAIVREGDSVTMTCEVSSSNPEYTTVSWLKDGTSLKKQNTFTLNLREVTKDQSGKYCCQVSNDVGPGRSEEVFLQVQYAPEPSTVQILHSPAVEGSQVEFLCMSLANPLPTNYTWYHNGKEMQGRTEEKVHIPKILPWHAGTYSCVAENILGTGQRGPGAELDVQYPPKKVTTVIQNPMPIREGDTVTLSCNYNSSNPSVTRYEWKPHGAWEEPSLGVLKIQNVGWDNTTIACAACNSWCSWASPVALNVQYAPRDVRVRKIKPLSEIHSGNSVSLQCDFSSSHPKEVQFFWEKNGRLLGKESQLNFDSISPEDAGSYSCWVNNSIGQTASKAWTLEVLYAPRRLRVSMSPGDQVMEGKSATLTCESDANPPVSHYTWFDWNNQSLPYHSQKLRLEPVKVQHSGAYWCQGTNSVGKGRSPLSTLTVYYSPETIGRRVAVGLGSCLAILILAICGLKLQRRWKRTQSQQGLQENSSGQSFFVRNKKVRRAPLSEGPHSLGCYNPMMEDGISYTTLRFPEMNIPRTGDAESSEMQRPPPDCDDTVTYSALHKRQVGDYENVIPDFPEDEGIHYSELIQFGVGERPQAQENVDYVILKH

[5] = molecular target: T1, Sialic acid-binding Ig-like lectin 7; assay: Binding affinity to recombinant human Fc-fused siglec-7 by fluorescence based glycan microarray analysis; outline: as §1
[6] = molecular target: T3, Sialic acid-binding Ig-like lectin 15 (Homo sapiens) (UniProt Q6ZMC9); assay: Binding affinity to recombinant human Fc-fused siglec-15 by fluorescence based glycan microarray analysis; outline: as §1
T3 sequence (whole entry): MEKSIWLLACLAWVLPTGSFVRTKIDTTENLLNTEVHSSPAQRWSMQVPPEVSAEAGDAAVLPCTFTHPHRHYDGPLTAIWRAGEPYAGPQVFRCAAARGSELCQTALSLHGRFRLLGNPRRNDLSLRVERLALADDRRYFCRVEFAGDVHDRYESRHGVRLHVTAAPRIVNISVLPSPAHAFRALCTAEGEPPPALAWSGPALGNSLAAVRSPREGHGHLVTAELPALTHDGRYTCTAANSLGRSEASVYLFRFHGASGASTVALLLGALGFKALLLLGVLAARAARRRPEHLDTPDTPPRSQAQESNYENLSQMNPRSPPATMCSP

[7] = molecular target: T1, Sialic acid-binding Ig-like lectin 7; assay: Binding affinity to recombinant human Fc-fused siglec-7 expressed in CHO cells measured over 180 secs; type: cell-based

T1 sequence (Q9Y286 whole entry, the tested form may be a part): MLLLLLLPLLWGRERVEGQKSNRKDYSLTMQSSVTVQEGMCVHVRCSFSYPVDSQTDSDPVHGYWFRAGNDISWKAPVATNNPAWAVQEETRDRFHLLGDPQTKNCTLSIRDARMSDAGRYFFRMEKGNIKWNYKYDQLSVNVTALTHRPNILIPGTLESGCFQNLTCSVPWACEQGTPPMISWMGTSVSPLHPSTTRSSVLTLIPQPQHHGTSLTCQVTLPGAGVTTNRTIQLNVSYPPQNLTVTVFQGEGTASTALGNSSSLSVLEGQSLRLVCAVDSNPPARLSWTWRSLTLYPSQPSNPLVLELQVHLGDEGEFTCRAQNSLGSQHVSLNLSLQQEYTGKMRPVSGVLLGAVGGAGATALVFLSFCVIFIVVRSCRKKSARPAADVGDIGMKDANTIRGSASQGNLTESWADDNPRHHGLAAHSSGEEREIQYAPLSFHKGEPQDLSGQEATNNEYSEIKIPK

Compound	Kd [1] [nM]	Activity [2]	Activity [3]	Activity [4]	Activity [5]	Activity [6]	Kd [7] [nM]
CC(=O)N[C@H]1[C@H](OCCCCCCN=[N+]=[N-])O[C@H](CO)[C@@H](O[C@@H]2O[C@H](CO)[C@H](O)[C@H](O[C@]3(C(=O)O)C[C@H](O)[C@@H](NC(C)=O)[C@H]([C@H](O)[C@H](O)CO)O3)[C@H]2O)[C@@H]1O[C@@H]1O[C@@H](C)[C@@H](O)[C@@H](O)[C@@H]1O	–	–	Active	–	–	–	–
CC(=O)N[C@H]1[C@H](OCCCCCCN=[N+]=[N-])O[C@H](CO)[C@@H](O[C@@H]2O[C@H](CO)[C@H](O)[C@H](O[C@]3(C(=O)O)C[C@H](O)[C@@H](NC(C)=O)[C@H]([C@H](O)[C@H](O)CO)O3)[C@H]2O)[C@@H]1O	–	Active	Active	–	inactive	–	–
CC(=O)N[C@H]1[C@H](OCCCCCCN=[N+]=[N-])O[C@H](CO)[C@@H](O[C@@H]2O[C@H](CO)[C@H](O)[C@H](O[C@@H]3O[C@H](CO)[C@@H](O)[C@@H](O[C@@H]4O[C@H](CO[C@]5(C(=O)O)C[C@H](O)[C@@H](NC(C)=O)[C@H]([C@H](O)[C@H](O)CO)O5)[C@H](O)[C@H](O[C@]5(C(=O)O)C[C@H](O)[C@@H](NC(C)=O)[C@H]([C@H](O)[C@H](O)CO)O5)[C@H]4O)[C@H]3NC(C)=O)[C@H]2O)[C@@H]1O	–	–	–	inactive	–	inactive	–
CC(=O)N[C@H]1[C@H](OCCCCCCN=[N+]=[N-])O[C@H](CO)[C@@H](O[C@@H]2O[C@H](CO)[C@H](O)[C@H](O[C@@H]3O[C@H](CO)[C@@H](O)[C@@H](O[C@@H]4O[C@H](CO)[C@H](O)[C@H](O[C@@H]5O[C@H](CO)[C@@H](O)[C@@H](O[C@@H]6O[C@H](CO[C@]7(C(=O)O)C[C@H](O)[C@@H](NC(C)=O)[C@H]([C@H](O)[C@H](O)CO)O7)[C@H](O)[C@H](O)[C@H]6O)[C@H]5NC(C)=O)[C@H]4O)[C@H]3NC(C)=O)[C@H]2O)[C@@H]1O	–	–	Active	Active	inactive	–	–
CC(=O)N[C@H]1[C@H]([C@H](O)[C@H](O)CO)O[C@@](OC[C@H]2O[C@@H](O[C@H]3[C@H](O)[C@@H](O)[C@H](OCCCCCCN=[N+]=[N-])O[C@@H]3CO)[C@H](O)[C@@H](O)[C@H]2O)(C(=O)O)C[C@@H]1O	–	–	Active	Active	Active	–	–
CC(=O)N[C@H]1[C@H](OCCCCCCN=[N+]=[N-])O[C@H](CO)[C@@H](O[C@@H]2O[C@H](CO)[C@H](O)[C@H](O[C@@H]3O[C@H](CO)[C@@H](O)[C@@H](O[C@@H]4O[C@H](CO[C@]5(C(=O)O)C[C@H](O)[C@@H](NC(C)=O)[C@H]([C@H](O)[C@H](O)CO)O5)[C@H](O)[C@H](O)[C@H]4O)[C@H]3NC(C)=O)[C@H]2O)[C@@H]1O	–	–	Active	Active	inactive	–	–
CC(=O)N[C@H]1[C@H]([C@H](O)[C@H](O)CO)O[C@@](O[C@H]2[C@@H](O)[C@@H](CO)O[C@@H](O[C@H]3[C@H](O)[C@@H](O)[C@H](OCCCCCCN=[N+]=[N-])O[C@@H]3CO)[C@@H]2O)(C(=O)O)C[C@@H]1O	–	–	Active	–	inactive	–	–

Results, then the compound that gave them:

Kd [1] [nM]	Activity [2]	Activity [3]	Activity [4]	Activity [5]	Activity [6]	Kd [7] [nM]	Compound
54.1	–	–	–	–	–	–	CC(=O)N[C@H]1[C@H](OCCCCCCN=[N+]=[N-])O[C@H](CO)[C@@H](O[C@@H]2O[C@H](CO)[C@H](O)[C@H](O[C@]3(C(=O)O)C[C@H](O)[C@@H](NC(C)=O)[C@H]([C@@H](O)[C@@H](CO)O[C@]4(C(=O)O)C[C@H](O)[C@@H](NC(C)=O)[C@H]([C@@H](O)[C@@H](CO)O[C@]5(C(=O)O)C[C@H](O)[C@@H](NC(C)=O)[C@H]([C@H](O)[C@H](O)CO)O5)O4)O3)[C@H]2O)[C@@H]1O
43.3	Active	–	–	–	–	–	CC(=O)N[C@H]1[C@H](OCCCCCCN=[N+]=[N-])O[C@H](CO)[C@@H](O[C@@H]2O[C@H](CO)[C@H](O)[C@H](O[C@]3(C(=O)O)C[C@H](O)[C@@H](NC(C)=O)[C@H]([C@@H](O)[C@@H](CO)O[C@]4(C(=O)O)C[C@H](O)[C@@H](NC(C)=O)[C@H]([C@H](O)[C@H](O)CO)O4)O3)[C@H]2O)[C@@H]1O
38.7	Active	Active	inactive	Active	Active	–	CC(=O)N[C@H]1[C@H](OCCCCCCN=[N+]=[N-])O[C@H](CO)[C@@H](O[C@@H]2O[C@H](CO[C@]3(C(=O)O)C[C@H](O)[C@@H](NC(C)=O)[C@H]([C@H](O)[C@H](O)CO)O3)[C@H](O)[C@H](O[C@]3(C(=O)O)C[C@H](O)[C@@H](NC(C)=O)[C@H]([C@H](O)[C@H](O)CO)O3)[C@H]2O)[C@@H]1O
–	–	–	–	inactive	–	–	CC(=O)N[C@H]1[C@H](OCCCCCCN=[N+]=[N-])O[C@H](CO)[C@@H](O[C@@H]2O[C@H](CO)[C@H](O)[C@H](O[C@@H]3O[C@H](CO)[C@@H](O[C@@H]4O[C@H](CO)[C@H](O)[C@H](O[C@]5(C(=O)O)C[C@H](O)[C@@H](NC(C)=O)[C@H]([C@@H](O)[C@@H](CO)O[C@]6(C(=O)O)C[C@H](O)[C@@H](NC(C)=O)[C@H]([C@H](O)[C@H](O)CO)O6)O5)[C@H]4O)[C@H](O)[C@H]3NC(C)=O)[C@H]2O)[C@@H]1O
48.7	–	–	–	–	–	–	CC(=O)N[C@H]1[C@H]([C@@H](O)[C@@H](CO)O[C@]2(C(=O)O)C[C@H](O)[C@@H](NC(C)=O)[C@H]([C@@H](O)[C@@H](CO)O[C@]3(C(=O)O)C[C@H](O)[C@@H](NC(C)=O)[C@H]([C@H](O)[C@H](O)CO)O3)O2)O[C@@](O[C@H]2[C@@H](O)[C@@H](CO)O[C@@H](O[C@H]3[C@H](O)[C@@H](O)[C@H](OCCCCCCN=[N+]=[N-])O[C@@H]3CO)[C@@H]2O)(C(=O)O)C[C@@H]1O
–	–	Active	inactive	–	–	–	CC(=O)N[C@H]1[C@H](OCCCCCCN=[N+]=[N-])O[C@H](CO)[C@@H](O[C@@H]2O[C@H](CO[C@]3(C(=O)O)C[C@H](O)[C@@H](NC(C)=O)[C@H]([C@H](O)[C@H](O)CO)O3)[C@H](O)[C@H](O[C@@H]3O[C@H](CO)[C@@H](O)[C@H](O)[C@H]3NC(C)=O)[C@H]2O)[C@@H]1O
32.7	Active	–	–	–	–	60	CC(=O)N[C@H]1[C@H]([C@@H](O)[C@@H](CO)O[C@]2(C(=O)O)C[C@H](O)[C@@H](NC(C)=O)[C@H]([C@H](O)[C@H](O)CO)O2)O[C@@](O[C@H]2[C@@H](O)[C@@H](CO)O[C@@H](O[C@H]3[C@H](O)[C@@H](O)[C@H](OCCCCCCN=[N+]=[N-])O[C@@H]3CO)[C@@H]2O)(C(=O)O)C[C@@H]1O
26.8	Active	–	inactive	Active	Active	–	CC(=O)N[C@H]1[C@H]([C@H](O)[C@H](O)CO)O[C@@](OC[C@H]2O[C@@H](O[C@H]3[C@H](O)[C@@H](O)[C@H](OCCCCCCN=[N+]=[N-])O[C@@H]3CO)[C@H](O)[C@@H](O[C@]3(C(=O)O)C[C@H](O)[C@@H](NC(C)=O)[C@H]([C@H](O)[C@H](O)CO)O3)[C@H]2O)(C(=O)O)C[C@@H]1O

From ChEMBL document CHEMBL4364321, “Expedient assembly of Oligo-LacNAcs by a sugar nucleotide regeneration system: Finding the role of tandem LacNAc and sialic acid position towards siglec binding” (Eur J Med Chem, 2019)
